Source: PubChem BioAssay (several laboratories)
FLuc act counter – FLuc activators, initial screening, artefact control for FLuc-dependent activation tests, biochemical, ATPlite luminescence; Luciferin 4-monooxygenase (Photinus pyralis), P08659; ATPlite luciferase biochemical, 10 min; 0 = ATP-free wells, 1 = DMSO control; activation factor at 10 µM; 200,000 tested, under 10 active;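 active means luciferase activation factor, scaled between plate controls, of at least 2 with compound at 10 µM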
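System: cell-free luciferase reagent; medium: PBS as buffer for the ATP substrate; doses: test compounds dosed from 2 mM stocks in 100% DMSO; incubation: 10 min, room temperature; measured by: luminescence from luciferase reaction; read-out: luciferase activation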
FLuc inh counter – firefly luciferase enzyme inhibitors, primary screen, artefact control for luciferase-based inhibitor screens, biochemical, luminescence, ATPLite | Luciferin 4-monooxygenase (Photinus pyralis), P08659 | 10 min | inhibition, % at 10 µM | 1.5% of 200,000 active;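 active means inhibition above about 50% when tested at 10 µM, limit read from the data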
NF-kB expr up – activators of NF-kB expression in neurons, primary screen, cell-based, HTS | human neuronal cells, NF-kB reporter expression; active compounds read high | fold change at 12.5 µM | 1.6% of 190,000 active; in the data active means fold change above about 3.3
STAT1 act – STAT1 signaling activators, primary screen, cell-based, HTS, luciferase reporter; AID 932, 2007; 2.6% of 200,000 active; NIH 3T3 STAT1-luciferase reporter, IFN-gamma, luminescence; 100% = IFN-gamma alone, no compound; activation (% of control), % at 5.5 µM;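 active means activation above the screen-wide mean activation plus 3 SD, cut at about 130% in these data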;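 further: raw ratio to IFN-gamma control signal so 100% means no change and 0% no light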
Rad51 HR inh – human RAD51 strand exchange inhibitors, primary screen, biochemical, fluorescence | hRad51 DNA strand exchange, fluorescence dequenching | inhibition, % at 10 µM | 0.085% of 200,000 active;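 active means inhibition above 40% at the single screening dose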;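 further: 0% = DMSO control wells and 100% = blanks with heterologous ssDNA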
Target sequence (Q06609 whole entry, looked up): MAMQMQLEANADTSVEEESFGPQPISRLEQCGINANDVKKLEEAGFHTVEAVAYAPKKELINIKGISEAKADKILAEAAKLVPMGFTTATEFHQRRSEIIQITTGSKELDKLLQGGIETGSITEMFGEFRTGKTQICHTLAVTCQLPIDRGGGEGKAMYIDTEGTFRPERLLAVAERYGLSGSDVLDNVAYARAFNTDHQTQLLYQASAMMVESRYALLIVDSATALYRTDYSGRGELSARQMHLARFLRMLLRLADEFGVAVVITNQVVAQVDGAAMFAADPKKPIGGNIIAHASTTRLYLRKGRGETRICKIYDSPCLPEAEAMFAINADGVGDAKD
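System: hRad51 filaments on single-stranded DNA; reagent: Fluorescein- and BHQ1-tagged 47-mer duplex; compound dosing: one concentration, 10 µM final; timing: filaments 15 min 37 °C, then compound 30 min; measured by: fluorescein emission 520 nm, excitation 485 nm; benchmarks: per-plate controls and blanks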
APP 5'UTR act – activators of APP 5'UTR luciferase reporter, primary screen, SH-SY5Y cells | activation, % at 2 µM | SH-SY5Y APP 5'UTR luciferase reporter, luminescence; zero percent = DMSO vehicle wells | 1% of 190,000 active;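 active means activation above a set limit, based on mean plus 3 SD of controls, cut at about 140% in these data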
Active calls of the source: *; i = inactive; · = no result given. Rows were chosen to be rich in hits. Some 3.9% of all compounds tested hit in one or more screens of this group.

SMILES | FLuc act counter | FLuc inh counter | NF-kB expr up | STAT1 act | Rad51 HR inh | APP 5'UTR act
CN(C)c1ccc(N2CN=C3SCC(=O)N3C2)cc1 | 1 | -1.4 | 0.58 | 160.1* | -2.9 | 135.6*
O=C(N/N=C\c1ccc(F)cc1)c1ccc(F)cc1 | 0.4 | 58.4* | 1.83 | 145.4* | 20.8 | 14.7
CN(C)c1ccc(/C=N/OC(=O)Nc2ccccc2Cl)cc1 | 0.8 | 16.5 | 1.58 | 104.0 | 4.8 | 5.3
Cc1sc(NC(=O)c2oc3ccccc3c2C)c(C#N)c1C | 1 | -4.8 | 1.45 | 101.9 | -4.9 | 15.0
Cc1ccc2nc(NC(=O)CCCc3nc4ccccc4s3)sc2c1 | 1 | 3.1 | 1.38 | 113.5 | 7.5 | 62.0
Cc1ccc(/C=N/n2cc(-c3ccccc3)[nH]c2=S)s1 | 0.9 | 9.4 | 1.58 | 129.3* | 5.2 | 23.0
CN(c1ccccc1)S(=O)(=O)c1ccc(Cl)c(C(=O)Nc2nc3ccccc3[nH]2)c1 | 1 | -1.5 | 1.43 | 102.5 | 4.4 | 9.0
O=C(O)CCC(=O)N1CCN(c2ncccn2)CC1 | · | · | · | · | -19.8 | ·
Cc1sc(NC(=O)c2ccc(Cl)s2)c(C(N)=O)c1C | 0.7 | 29.1 | 5.28* | 167.2* | -1.3 | 142.4*
O=C(O/N=C/c1ccc2c(c1)OCO2)c1ccccc1Cl | 0.3 | 69.5* | 3.66* | 103.2 | · | 7.3
Cc1ccccc1C(=O)N/N=C/c1ccccn1 | 0.5 | 54.3* | 1.69 | 136.2* | -5.4 | 31.4
COc1ccc(N=C2O/C(=C/c3sc(=S)n(CC4CCCO4)c3O)N=C2C#N)cc1 (stereo not drawn) | · | · | · | · | -165.5 | ·
Cc1cc(C(=O)CSc2nnnn2C)c(C)n1-c1ccc2c(c1)OCCO2 | 1 | -0.4 | 2.19 | 137.5* | -7.6 | 33.0
Cc1cc(C(=O)Nc2ccccn2)cs1 | 0.4 | 56.7* | 2.84 | 111.2 | 0.2 | 107.1
Cc1cc(/C=N\NC(=O)COc2cccc3cccnc23)c(C)n1-c1ccc(Br)cc1 | 0.8 | 15.1 | 0.75 | 102.9 | -8.5 | -21.3
Cc1ccc(NC(=O)c2ccc3nc[nH]c3c2)cc1C | 0.7 | 33.2 | 3.2 | 142.9* | 3.5 | 106.2
COc1cccc(C(=O)N=c2sc3cc(S(C)(=O)=O)ccc3n2C)c1 | 0.9 | 6.2 | 1.11 | 132.3* | 8.2 | 114.5
CN(C)CC(C)(C)CNS(=O)(=O)c1ccc(OC(F)(F)F)cc1 | 1 | 1.3 | 1.21 | 100.8 | 31.3 | 0.6
CC(C)(C)c1nnc(NC(=S)Nc2ccccc2)s1 | 0.8 | 24.5 | 3.58* | 139.6* | 2.8 | 92.3
O=C(N/N=C/c1ccc(F)c(F)c1)c1cc2c(s1)-c1ccccc1CC2 | 1.1 | -6.3 | 0.81 | 98.1 | 15.5 | -6.9
COc1ccc(/C(N)=N/OC(=O)c2ccc3c(c2)OCO3)cc1OC | 0.4 | 62.4* | 2.06 | 116.5 | 6.0 | 44.3
C/C(Cc1ccccc1)=N\NC(=O)CNC(=O)c1ccc(C(C)(C)C)cc1 | 1.1 | -5.2 | 0.85 | 100.8 | · | -15.6
CCCCC(=O)Nc1ccc(N2CCCC2)cc1 | · | · | · | 97.5 | -2.1 | 1.5
O=C(Nc1ccc2ccccc2c1)c1cccnc1 | 0.7 | 25.9 | 5.01* | 137.0* | -1.5 | 125.4
C/C(=N\NC(=O)c1ccc(CN2CCOCC2)cc1)c1ccc(NC(=O)c2ccccc2)cc1 | 0.9 | 5.8 | 1.46 | 130.9* | · | 73.7
SMILES | FLuc act counter | FLuc inh counter | NF-kB expr up | STAT1 act | Rad51 HR inh | APP 5'UTR act
C/C(Cc1ccccc1)=N\NC(=O)C1CCCCC1 | 1 | -3.7 | 1.06 | 100.6 | 9.2 | -13.2
O=C(Nc1ccc2c(c1)ncn2-c1ccccc1)c1ccco1 | 0.7 | 28.9 | 1.24 | 139.6* | 10.4 | 69.8
C=CC1=C2C=C(C3CC3)N(CCCN(CC)CC)C=C2C(=O)C(C)(OC(=O)c2ccco2)C1=O (stereo not drawn) | · | · | · | · | -9.2 | ·
CC(=O)Nc1ccc(N=Cc2c(O)c(C(=O)Nc3ccccc3)cc3ccccc23)cc1 | 0.1 | 94.9* | 1.07 | 89.1 | i | 7.0
COC(c1ccccc1)c1nnc(CCC(=O)N(C)CCCC2CCCC2)o1 (stereo not drawn) | 1 | -2.7 | 1.82 | 116.8 | 11.5 | 9.1
O=C(N/N=C/c1cc2ccccc2[nH]1)c1ccccc1Cl | · | · | · | · | -1.6 | ·
Cc1ccc(Nc2nc(CSc3nnc(-c4ccccc4C)n3C)cs2)cc1 | 0.4 | 64.2* | 1.56 | 104.4 | -14.4 | 13.9
COC(=O)C1C(=O)c2c([nH]c(C(=O)OC3CCCCC3)c2C)CC1C (stereo not drawn) | 0.7 | 25.1 | 1.65 | 125.4 | 3.1 | 123.7
Cc1ccc(/C(C#N)=C\c2ccc(N3CCOCC3)o2)cc1 | 0.8 | 15.2 | 1.91 | 119.5 | -7.3 | -7.8
O=C(N/N=C/c1cccc(C(F)(F)F)c1)c1ccc(O)cc1 | 0.8 | 16.5 | 1.4 | 103.0 | 17.9 | -4.6
Clc1ccc(-c2nc(C3CCCCC3)no2)cc1 | 0.9 | 10.1 | 1.86 | 132.4* | 4.3 | 108.3
O=C(O)c1ccc(N=NN2CCCCC2)cc1 | 1 | 3.5 | 1.89 | 134.6* | -2.3 | 56.8
CN(C)/C=C1/N=C(c2ccccc2)OC1=O | 1.1 | -8.6 | 1.41 | 106.1 | 1.4 | -6.4
O=C(NCc1ccccc1)c1onc(CSc2ccc(F)c(F)c2)c1C(=O)NCc1ccccc1 | · | · | · | · | -5.0 | ·
COc1ccc2nc(NC(=O)c3ccoc3C)sc2c1 | 0.5 | 51.2* | 10.9* | 102.3 | -5.9 | 142.4*
COc1ccc(C(=O)NCCc2nnc(SCC(=O)Nc3ccccc3F)n2C)cc1 | 0.9 | 11.8 | 1.2 | 104.9 | -4.7 | 1.2
COc1ccccc1/C=N/OC(=O)c1ccc(F)cc1 | 0.3 | 73.8* | 1.27 | 96.7 | · | -13.1
Nc1ccc2oc3ccc(N)cc3c(=O)c2c1 | 0.8 | 22.2 | 2.06 | 143.0* | 5.6 | ·
COc1ccc(Nc2nnc(-c3ccccc3)c3ccccc23)cc1C(=O)N1CCCCC1 | 1.1 | -5.3 | 0.76 | 114.7 | 11.3 | 5.0
O=C(N/N=C\c1ccc(Cl)s1)c1ccc(Cn2cccn2)o1 | 1 | 1.7 | 1.09 | 102.7 | 1.8 | -12.8
Cc1cc2nc(-c3cccnc3SCC(=O)NC(C)C)[nH]c2cc1C | 0.3 | 70.1* | 1.24 | 126.0 | -6.8 | 62.6
CCNC(=S)NNC(=O)c1cc(-c2ccc(OC)cc2)nc2ccccc12 | 0 | 96.2* | 4.12* | 81.5 | · | 103.3
CC(C)(C)c1ccc(C(=O)Nc2ccc(Cl)cc2)cc1 | 0.7 | 26.4 | 1.64 | 129.9* | -2.9 | 125.6
Cc1cc(C)c(C#N)c(SCc2nc3ccccc3[nH]2)n1 | 1 | -2.7 | 2.9 | 116.9 | -5.4 | 147.6*
COCCn1c(C)cc(/C=C2/NC(=O)N(c3cccc(Cl)c3)C2=O)c1C | 1 | 1.8 | 0.97 | 137.8* | -3.8 | 56.6
Cc1ccc(OCC(=O)Nc2ccc(F)cc2)c([N+](=O)[O-])n1 | 0.6 | 35.2 | 1.16 | 142.2* | -8.4 | 68.3
